Data on three molecules can be found in ChEMBL document CHEMBL3872252, “New bithiazolyl hydrazones: Novel synthesis, characterization and antitubercular evaluation” (Bioorg Med Chem Lett, 2017).

A word on the MIC90: it is an inhibitory concentration at the 90% level, which refers to growth in some studies and to a panel of isolates in others. What is called IC50 is the concentration that inhibits the measured activity by half. In general, GI50 refers to the concentration that inhibits growth by half.

Series [1] is described as follows: Cytotoxicity against human THP1 cells by MTT assay. The series is classed as toxicity, cell-based, THP-1. Conditions: for GI90: thp-1. (In general: Formazan colour is commonly taken as a measure of viable cells.)
The nature of series [2]: Cytotoxicity against human MCF7 cells by MTT assay. The series is classed as toxicity, cell-based. Conditions: for GI90: mcf7.
A short description of series [3]: Cytotoxicity against human HCT116 cells by MTT assay. It is filed as toxicity, cell-based, HCT-116. The conditions noted are these: for GI90: hct-116.
A short description of series [4]: Antitubercular activity against Mycobacterium tuberculosis H37Ra ATCC 25177 dormant stage infected in human THP1 cells measured on day 12 by nitrate reductase assay. The series is classed as functional, THP-1. The conditions noted are these: ATCC 25177, 288 h.
The nature of series [5]: Antitubercular activity against Mycobacterium tuberculosis H37Ra ATCC 25177 active stage infected in human THP1 cells measured on day 8 by nitrate reductase assay. It is filed as functional, THP-1. The conditions noted are these: ATCC 25177, 192 h.
A short description of series [6]: Antitubercular activity against Mycobacterium tuberculosis H37Ra ATCC 25177 active stage measured on day 8 by XTT reduction menadione based two-fold dilution assay. The series is classed as functional. The conditions noted are these: ATCC 25177, 192 h. An outline of the steps:
(§1)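 M. tuberculosis H37Ra ATCC 25177 was exposed to 0.7–100 μg/mL in two-fold steps (0.7, 1.5, 3.1 … 100). Active stage was read after 8 days and dormant stage after 12 days of incubation. Inhibition was read by XTT reduction menadione assay (XRMA), absorbance 470 nm. MIC90 is the concentration giving ≥90% inhibition (µg/mL).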

Series [7] in a line: Antitubercular activity against Mycobacterium tuberculosis H37Ra ATCC 25177 dormant stage measured on day 12 by XTT reduction menadione based two-fold dilution assay. Conditions: ATCC 25177, 288 h. It is filed as functional. A digest of the protocol:
as §1

A short description of series [8]: Antitubercular activity against Mycobacterium bovis BCG ATCC 35743 active stage measured on day 8 by nitrate reductase based two-fold dilution assay. It is filed as functional, Mycobacterium bovis BCG str. ATCC 35743. Conditions: Mycobacterium tuberculosis variant bovis BCG, ATCC 35743, 192 h.
Series [9] can be described thus: Antitubercular activity against Mycobacterium bovis BCG ATCC 35743 dormant stage measured on day 12 by nitrate reductase based two-fold dilution assay. It is filed as functional, Mycobacterium bovis BCG str. ATCC 35743. The conditions noted are these: Mycobacterium tuberculosis variant bovis BCG, ATCC 35743, 288 h.
The nature of series [10]: Selectivity index, ratio of GI50 for human MCF7 cells to MIC90 for Mycobacterium tuberculosis H37Ra ATCC 25177 active stage. The series is classed as toxicity, cell-based. Conditions: read-out: Selectivity Index. An outline of the steps:
(§2)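 Cytotoxicity was measured on human MCF-7, HCT116 and THP-1 cells by MTT assay, with paclitaxel as reference. GI50 is the concentration inhibiting 50% of cell growth. The selectivity index is GI50 for the given cell line divided by MIC90 for the given mycobacterial strain and stage.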

The nature of series [11]: Selectivity index, ratio of GI50 for human MCF7 cells to MIC90 for Mycobacterium tuberculosis H37Ra ATCC 25177 dormant stage. It is filed as toxicity, cell-based. Conditions: read-out: Selectivity Index. A digest of the protocol: (§3)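 Cytotoxicity was measured on human MCF-7, HCT116 and THP-1 cells by MTT assay, with paclitaxel as reference. The selectivity index is GI50 for the given cell line divided by MIC90 for the given mycobacterial strain and stage.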

Series [12] can be described thus: Selectivity index, ratio of GI50 for human MCF7 cells to MIC90 for Mycobacterium bovis BCG ATCC 35743 active stage. It is filed as toxicity, cell-based. The conditions noted are these: read-out: Selectivity Index. An outline of the steps: as §2
Series [13] can be described thus: Selectivity index, ratio of GI50 for human MCF7 cells to MIC90 for Mycobacterium bovis BCG ATCC 35743 dormant stage. It is filed as toxicity, cell-based. The conditions noted are these: read-out: Selectivity Index. An outline of the steps: as §3
The nature of series [14]: Selectivity index, ratio of GI50 for human HCT116 cells to MIC90 for Mycobacterium tuberculosis H37Ra ATCC 25177 active stage. The series is classed as toxicity, cell-based, HCT-116. The conditions noted are these: read-out: Selectivity Index. An outline of the steps:
as §2

Series [15] is described as follows: Selectivity index, ratio of GI50 for human HCT116 cells to MIC90 for Mycobacterium tuberculosis H37Ra ATCC 25177 dormant stage. It is filed as toxicity, cell-based, HCT-116. The conditions noted are these: read-out: Selectivity Index. An outline of the steps: as §3
Series [16] is described as follows: Selectivity index, ratio of GI50 for human HCT116 cells to MIC90 for Mycobacterium bovis BCG ATCC 35743 active stage. The series is classed as toxicity, cell-based, HCT-116. Conditions: read-out: Selectivity Index. A digest of the protocol:
as §2

Series [17] is described as follows: Selectivity index, ratio of GI50 for human HCT116 cells to MIC90 for Mycobacterium bovis BCG ATCC 35743 dormant stage. Conditions: read-out: Selectivity Index. It is filed as toxicity, cell-based, HCT-116. An outline of the steps: as §3
A short description of series [18]: Selectivity index, ratio of GI50 for human THP1 cells to MIC90 for Mycobacterium tuberculosis H37Ra ATCC 25177 active stage. It is filed as toxicity, cell-based, THP-1. Conditions: read-out: Selectivity Index. A digest of the protocol:
as §2

Series [19] is described as follows: Selectivity index, ratio of GI50 for human THP1 cells to MIC90 for Mycobacterium tuberculosis H37Ra ATCC 25177 dormant stage. The series is classed as toxicity, cell-based, THP-1. The conditions noted are these: read-out: Selectivity Index. An outline of the steps: as §3
A short description of series [20]: Selectivity index, ratio of GI50 for human THP1 cells to MIC90 for Mycobacterium bovis BCG ATCC 35743 active stage. It is filed as toxicity, cell-based, THP-1. The conditions noted are these: read-out: Selectivity Index. A digest of the protocol: as §2
Series [21] can be described thus: Selectivity index, ratio of GI50 for human THP1 cells to MIC90 for Mycobacterium bovis BCG ATCC 35743 dormant stage. It is filed as toxicity, cell-based, THP-1. The conditions noted are these: read-out: Selectivity Index. A digest of the protocol: as §3
The subject of series [22] is Escherichia coli. The series is described as follows: Growth inhibition of Escherichia coli at 30 ug/ml. The series is classed as functional. The conditions noted are these: read-out: GI.
In series [23] the test system is Escherichia coli. Briefly: Growth inhibition of Escherichia coli at 10 ug/ml. The conditions noted are these: read-out: GI. It is filed as functional.
Series [24] relates to Escherichia coli. Briefly: Growth inhibition of Escherichia coli at 3 ug/ml. It is filed as functional. Conditions: read-out: GI. A digest of the protocol: (§4)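 Screened against Gram-negative E. coli and P. aeruginosa and Gram-positive S. aureus and B. subtilis. Compound was tested at 3 µg/ml, and the read-out is percent growth inhibition.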
Series [25] concerns Pseudomonas aeruginosa. Briefly: Growth inhibition of Pseudomonas aeruginosa at 30 ug/ml. The conditions noted are these: read-out: GI. The series is classed as functional.
Series [26] has as its system Pseudomonas aeruginosa. Briefly: Growth inhibition of Pseudomonas aeruginosa at 10 ug/ml. The series is classed as functional. Conditions: read-out: GI.
For series [27], the system named is Pseudomonas aeruginosa. Briefly: Growth inhibition of Pseudomonas aeruginosa at 3 ug/ml. Conditions: read-out: GI. The series is classed as functional. A digest of the protocol:
as §4

For series [28], the system named is Staphylococcus aureus. The series is described as follows: Growth inhibition of Staphylococcus aureus at 30 ug/ml. It is filed as functional. The conditions noted are these: read-out: GI.
In series [29] the test system is Staphylococcus aureus. Briefly: Growth inhibition of Staphylococcus aureus at 10 ug/ml. It is filed as functional. Conditions: read-out: GI.
For series [30], the system named is Staphylococcus aureus. Briefly: Growth inhibition of Staphylococcus aureus at 3 ug/ml. The series is classed as functional. The conditions noted are these: read-out: GI. A digest of the protocol: as §4
Series [31] has as its system Bacillus subtilis. Briefly: Growth inhibition of Bacillus subtilis at 30 ug/ml. It is filed as functional. The conditions noted are these: read-out: GI.
In series [32] the test system is Bacillus subtilis. The series is described as follows: Growth inhibition of Bacillus subtilis at 10 ug/ml. The series is classed as functional. The conditions noted are these: read-out: GI.
Series [33] relates to Bacillus subtilis. Briefly: Growth inhibition of Bacillus subtilis at 3 ug/ml. The series is classed as functional. Conditions: read-out: GI. An outline of the steps: as §4

In brackets after ≈: the same amount, converted by molar mass.

`CC(=O)O[C@H]1C(=O)[C@@]2(C)[C@H]([C@H](OC(=O)c3ccccc3)[C@]3(O)C[C@H](OC(=O)[C@H](O)[C@@H](NC(=O)c4ccccc4)c4ccccc4)C(C)=C1C3(C)C)[C@]1(OC(C)=O)CO[C@@H]1C[C@@H]2O` [PACLITAXEL]: the GI90 in [1] amounted to 5.814 µg/mL (≈ 6.81 µM); in series [2] it was 0.075 µg/mL (≈ 0.0878 µM); in series [3], 5.21 µg/mL (≈ 6.1 µM).

With `C/C(=N\NC(N)=S)c1sc(-c2ccccc2)nc1C`, the MIC90 in [4] was found to be 3.67 µg/mL (≈ 12.6 µM); in [5], 1.94 µg/mL (≈ 6.68 µM); in series [6], 1.78 µg/mL (≈ 6.13 µM); in [7], 2.05 µg/mL (≈ 7.06 µM); in series [8], 3.04 µg/mL (≈ 10.5 µM); in [9], 3.46 µg/mL (≈ 11.9 µM). The IC50 in series [6] amounted to 0.12 µg/mL (≈ 0.413 µM); in series [7] it was 0.78 µg/mL (≈ 2.69 µM); in series [8] it was 0.94 µg/mL (≈ 3.24 µM); in series [9], 0.97 µg/mL (≈ 3.34 µM). In addition, the figures for the GI50 in series [1] (THP1 cells), in series [2] (MCF7 cells) and in [3] (HCT116 cells) were 81.5 µg/mL (≈ 281 µM), 26 µg/mL (≈ 89.5 µM) and 47.3 µg/mL (≈ 163 µM), respectively. Moreover, the GI90 in [1], in series [2] and in series [3] was above 100 µg/mL each time. Also, the selectivity ratio came to 15 in series [10]; 13 in [11]; 9 in [12]; 8 in series [13]; 27 in series [14]; 23 in series [15]. The selectivity ratio in series [16] stood at 16; in [17] it was 14; in series [18], 46; in series [19], 40; in [20], 27; in [21], 24. The inhibition of growth at 30 µg/mL in series [22] came out at 79.6%; in series [25], 79.4%; in [28] it was 78.4%; in series [31], 76.7%. In addition, the inhibition of growth at 10 µg/mL worked out at 66.7% in series [23], 65.1% in series [26], 64.5% in [29] and 61.8% in [32]. Further, the inhibition of growth at 3 µg/mL turned out to be 50.9% in series [24], 47.4% in [27], 47.5% in [30] and 43.4% in series [33].

Take `CO[C@H]1/C=C/O[C@@]2(C)Oc3c(C)c(O)c4c(O)c(c(/C=N/N5CCN(C)CC5)c(O)c4c3C2=O)NC(=O)/C(C)=C\C=C\[C@H](C)[C@H](O)[C@@H](C)[C@@H](O)[C@@H](C)[C@H](OC(C)=O)[C@@H]1C` [RIFAMPIN]: the MIC90 in [4] amounted to 0.7 µg/mL (≈ 0.851 µM); in series [5] it was 0.5 µg/mL (≈ 0.608 µM); in [6] it was 0.51 µg/mL (≈ 0.62 µM); in series [7], 0.75 µg/mL (≈ 0.911 µM); in [8], 0.45 µg/mL (≈ 0.547 µM); in series [9], 0.81 µg/mL (≈ 0.984 µM). The IC50 is 0.51 µg/mL (≈ 0.62 µM) in series [6], 0.75 µg/mL (≈ 0.911 µM) in series [7], 0.45 µg/mL (≈ 0.547 µM) in series [8] and 0.81 µg/mL (≈ 0.984 µM) in series [9]. Besides, the GI90 in series [1], in series [2] and in [3] was above 100 µg/mL in each case.
